Our source for the IC50, inhibition and Activity values is ChEMBL document CHEMBL4765366, “Targeting fungal virulence factor by small molecules: Structure-based discovery of novel secreted aspartic protease 2 (SAP2) inhibitors” (Eur J Med Chem, 2020).

The nature of assay [1]: Inhibition of recombinant Candida albicans SAP2 using Dabcyl-Arg-Lys-Pro-Ala-Leu-Phe-Phe-Arg-Leu-Glu (EDANS)-Arg-OH as substrate incubated for 30 mins followed by substrate addition and measured after 30 mins by spectrophotometry.
The test system of assay [2] is Candida albicans. Description: Inhibition of recombinant Candida albicans SAP2 at 100 uM using Dabcyl-Arg-Lys-Pro-Ala-Leu-Phe-Phe-Arg-Leu-Glu (EDANS)-Arg-OH as substrate incubated for 30 mins followed by substrate addition and measured after 30 mins by spectrophotometry relative to control. Conditions: time 60.0 min. An outline of the steps:
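FRET assay with purified expressed C. albicans SAP2 in 50 mM sodium citrate, 50 mM NaCl, pH 4.5. Compound (diluted in DMSO) was preincubated with enzyme 30 min before adding the Dabcyl/EDANS peptide substrate (18.75 μM solution in DMSO). Reaction ran 30 min at 30 °C, then fluorescence was read at ex 340, em 485 nm. Pepstatin A was the positive control.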

Assay [3] deals with Candida albicans. Description: Antibiofilm activity against azole resistant Candida albicans 0304103 assessed as inhibition of biofilm formation incubated for 24 hrs by XTT-dye based assay. Type of assay: functional, organism-based. The following applies: dose 4-64 µg/ml. An outline of the steps:
(§1)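 Cell suspensions (1.0 × 10^5 CFU/mL) were adhered for 90 min at 37°C, then rinsed three times with PBS. Compounds were added at a range of concentrations from 2 mg/mL DMSO stocks, with fluconazole as the positive control. Plates were cultured 24 h at 37°C, and biofilm was measured semi-quantitatively by XTT reduction.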
For orientation: Tetrazolium dyes change colour on reduction, which living cells bring about.

The test system of assay [4] is Candida tropicalis. Briefly: Antibiofilm activity against azole resistant Candida tropicalis 10186 assessed as inhibition of biofilm formation incubated for 24 hrs by XTT-dye based assay. The class given is functional, organism-based. The following applies: dose 4-64 µg/ml. Summed up:
as §1

Assay [5] concerns Candida albicans. Briefly: Antibiofilm activity against azole resistant Candida albicans 0304103 assessed as inhibition of biofilm formation at 64 ug/ml incubated for 24 hrs by XTT-dye based assay relative to control. Type of assay: functional. An outline of the steps:
as §1

Assay [6] has as its system Candida albicans. Description: Downregulation of SAP2 in azole resistant Candida albicans 0304103 at 64 ug/ml by qRT-PCR analysis. Type of assay: functional. The following applies: dose 64.0 µg/ml. Background: Real-time PCR tracks product formation cycle by cycle.
For assay [7], the system named is Candida albicans. Briefly: Antifungal activity against azole resistant Candida albicans 0304103 infected in ICR mouse assessed as reduction in fungal burden in kidney at 10 mg/kg, ip administered for 4 days. The class given is functional, organism-based. Conditions: time 4.0 day. An outline of the steps: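 Female ICR mice (20–25 g) were immunosuppressed with cyclophosphamide, 100 mg/kg ip in saline. After 24 h they were infected iv with 0.2 mL of 1×10^5 CFU/mL cells. Starting 24 h after infection, mice (4 per group) received the drug ip once daily for four days; controls received saline or fluconazole 10 mg/kg. Kidneys were homogenized and plated on YPD at 30°C for log10 CFU.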

Assay [8] concerns Candida tropicalis. Briefly: Antibiofilm activity against azole resistant Candida tropicalis 10186 assessed as inhibition of biofilm formation at 64 ug/ml incubated for 24 hrs by XTT-dye based assay relative to control. Type of assay: functional. An outline of the steps: as §1

Calls of active or inactive are those of the source. No cut-off for these calls is given here. Some results are limits rather than exact numbers.

In general, IC50 refers to the midpoint of a concentration-inhibition curve. A word on the inhibition: it is the percentage by which the read-out fell short of the control. With `Cc1ccc(N2N=C(c3ccccc3)/C(=C/c3ccc(OCC(=O)O)cc3OCC(=O)O)C2=O)cc1`, the IC50 in assay [1] was determined as 13.5 µM. For the same compound, the inhibition in assay [2] was 99%.

On to `CCn1cc(/C=C(\NC(=O)c2ccccc2OC)C(=O)NCCO)c2ccccc21`, for which, in assay [1], the IC50 stood at 46.1 µM.

As to `CC(C)CC(=O)N[C@H](C(=O)N[C@H](C(=O)N[C@@H](CC(C)C)[C@@H](O)CC(=O)N[C@@H](C)C(=O)N[C@@H](CC(C)C)[C@@H](O)CC(=O)O)C(C)C)C(C)C` [PEPSTATIN], in assay [1], the concentration for half-maximal inhibition (IC50) is 0.022 µM. Also, the inhibition in assay [2] came out at 100%.

As for `CCc1ccc(/C=C2\C(=O)N(c3ccccc3)N=C2c2ccccc2)cc1`, the inhibition in assay [2] stood at 7%.

Take `CN(C)c1ccc(/C=C2\C(=O)N(c3ccccc3)N=C2c2ccccc2)cc1`: the inhibition in assay [2] stood at 11%.

Regarding `Cc1ccc(N2N=C(c3ccccc3)/C(=C/c3ccc(OCC(=O)O)cc3)C2=O)cc1`, the half-maximal inhibitory concentration (IC50) in assay [1] worked out at 21.6 µM. The inhibition in assay [2] came out at 93%.

As for `O=C(O)COc1ccc(/C=C2\C(=O)N(c3cccc(Cl)c3)N=C2c2ccccc2)cc1OCC(=O)O`, the IC50 in assay [1] amounted to 22.7 µM. The inhibition in assay [2] was 82%.

Regarding `O=C(O)COc1ccccc1/C=C1\C(=O)N(c2cccc(Cl)c2)N=C1c1ccccc1`, the half-maximal inhibitory concentration (IC50) in assay [1] amounted to 55.5 µM. In addition, in assay [2], the inhibition is 70%.

Regarding `O=C(O)COc1ccc(/C=C2\C(=O)N(c3ccc(Cl)cc3)N=C2c2ccccc2)cc1`, in assay [1], the IC50 was found to be 13 µM. In addition, in assay [2], the inhibition was determined as 96%.

As to `O=C(O)COc1ccccc1/C=C1\C(=O)N(c2ccc(F)cc2)N=C1c1ccccc1`, the inhibition in assay [2] was 46%.

As to `O=C(O)COc1ccc(/C=C2\C(=O)N(c3cccc(Cl)c3)N=C2c2ccccc2)cc1`, in assay [1], the half-inhibitory concentration (IC50) was 26.4 µM. In addition, the inhibition in assay [2] came to 90%.

As for `O=C(O)COc1ccc(/C=C2\C(=O)N(c3ccccc3)N=C2c2ccccc2)cc1`, in assay [1], the half-maximal inhibitory concentration (IC50) was 18.2 µM. Moreover, in assay [2], the inhibition was determined as 94%.

With `Cc1ccc(CN2C(=O)/C(=C\c3ccc(OCC(=O)O)cc3OCC(=O)O)N(Cc3ccc(C)cc3)C2=O)cc1`, the concentration for half-maximal inhibition (IC50) in assay [1] came to 23.8 µM. Further, in assay [2], the inhibition came to 91%.

On to `COc1cc([C@H]2C(C(=O)c3ccc([N+](=O)[O-])cc3)=C(O)C(=O)N2CCCCCC(=O)O)ccc1O`, for which the IC50 in assay [1] is 64 µM.

Take `Cc1ccc(-c2ccc3c(c2)N(Cc2ccc(C#N)cc2)C(=O)/C3=C/c2ccc(OCC(=O)O)cc2OCC(=O)O)cc1`: the inhibition in assay [2] is 100%; in assay [3] it was “Dose-dependent effect”; in assay [4], “Dose-dependent effect”. The inhibition at 64 µg/mL in assay [5] is over 50%. Besides, the outcome in assay [6] was Active.

`O=C(O)COc1ccc(/C=C2\C(=O)N(c3ccc(Cl)cc3)N=C2c2ccccc2)c(OCC(=O)O)c1`: in assay [1], the IC50 amounted to 10.8 µM. Moreover, the inhibition in assay [2] was determined as 99%.

Regarding `COc1ccc(N2N=C(c3ccccc3)/C(=C/c3ccc(OCC(=O)O)c(OCC(=O)O)c3)C2=O)cc1`, the half-inhibitory concentration (IC50) in assay [1] was 21.5 µM. Besides, the inhibition in assay [2] was 88%.

Turning to `Cc1ccc(CN2C(=O)C(=Cc3ccc(OCC(=O)O)cc3OCC(=O)O)C(=O)N2Cc2ccc(C)cc2)cc1`, the IC50 in assay [1] was 17.4 µM. In addition, the inhibition in assay [2] worked out at 94%.

For the compound `O=C(O)COc1ccccc1/C=C1\C(=O)N(c2ccc(Cl)cc2)N=C1c1ccccc1`, the IC50 in assay [1] was 75.2 µM. Moreover, the inhibition in assay [2] is 60%.

As to `COc1ccc(N2N=C(c3ccccc3)/C(=C/c3ccccc3OCC(=O)O)C2=O)cc1`, in assay [1], the IC50 was found to be 70.7 µM. Moreover, the inhibition in assay [2] was 64%.

Consider `O=C(O)COc1ccc(/C=C2\C(=O)N(c3ccccc3)N=C2c2ccccc2)cc1OCC(=O)O`, for which the half-maximal inhibitory concentration (IC50) in assay [1] stood at 18.5 µM. Besides, the inhibition in assay [2] is 86%.

As to `O=C(O)COc1ccc(/C=C2\C(=O)N(c3cccc(Cl)c3)N=C2c2ccccc2)c(OCC(=O)O)c1`, in assay [1], the IC50 was determined as 11.5 µM. The inhibition in assay [2] was determined as 99%.

As to `O=C(O)COc1ccc(/C=C2\C(=O)N(c3ccccc3)N=C2c2ccccc2)c(OCC(=O)O)c1`, the IC50 in assay [1] amounted to 10.1 µM. For the same compound, the inhibition in assay [2] was determined as 99%.

Regarding `O=C(O)COc1ccccc1/C=C1\C(=O)N(c2ccccc2)N=C1c1ccccc1`, in assay [1], the half-inhibitory concentration (IC50) came to 62.1 µM. The inhibition in assay [2] is 68%.

`CC(=O)c1ccc(CN2C(=O)/C(=C/c3ccc(OCC(=O)O)cc3OCC(=O)O)c3ccc(-c4ccc(C)cc4)cc32)cc1`: in assay [2], the inhibition stood at 90%. Also, the outcome in assay [6] was Active.

In the case of `Cc1ccc(-c2ccc3c(c2)N(Cc2ccc(S(C)(=O)=O)cc2)C(=O)/C3=C/c2ccc(OCC(=O)O)cc2OCC(=O)O)cc1`, the inhibition in assay [2] was 100%; in assay [3], “Dose-dependent effect”; in assay [4], “Dose-dependent effect”.

On to `OC(Cn1cncn1)(Cn1cncn1)c1ccc(F)cc1F`, for which the result in assay [7] was Active.

For the compound `O=C(O)COc1ccc(/C=C2\C(=O)N(c3ccc(F)cc3F)N=C2c2ccccc2)c(OCC(=O)O)c1`, the IC50 in assay [1] stood at 32.7 µM. Moreover, the inhibition in assay [2] came out at 86%.

As to `COc1ccc(CN2C(=O)/C(=C/c3ccc(OCC(=O)O)cc3OCC(=O)O)c3ccc(-c4ccc(C)cc4)cc32)cc1`, the inhibition in assay [2] was 29%.

Take `O=C1/C(=C\c2ccc(O)cc2)C(c2ccccc2)=NN1c1ccccc1`: in assay [2], the inhibition was determined as 12%.

For the compound `O=C(O)COc1ccc(/C=C2\C(=O)N(c3ccc(F)cc3)N=C2c2ccccc2)c(OCC(=O)O)c1`, the half-inhibitory concentration (IC50) in assay [1] amounted to 17.9 µM. Also, the inhibition in assay [2] stood at 93%.

Consider `CCOc1ccc(/C=C2\C(=O)N(c3ccccc3)N=C2c2ccccc2)cc1`, for which, in assay [2], the inhibition was 5%.

As to `O=C(O)COc1ccc(/C=C2\C(=O)N(c3ccc(F)cc3)N=C2c2ccccc2)cc1`, in assay [1], the 50% inhibitory concentration (IC50) was determined as 39.6 µM. The inhibition in assay [2] is 71%.

Turning to `Cc1ccc(N2N=C(c3ccccc3)/C(=C/c3ccccc3OCC(=O)O)C2=O)cc1`, the IC50 in assay [1] came to 72.3 µM. The inhibition in assay [2] amounted to 63%.

With `O=C(O)COc1ccc(/C=C2\C(=O)N(c3ccc(Cl)cc3)N=C2c2ccccc2)cc1OCC(=O)O`, the concentration for half-maximal inhibition (IC50) in assay [1] was determined as 46.9 µM. Besides, the inhibition in assay [2] was found to be 70%.

With `O=C(O)COc1ccc(/C=C2\C(=O)N(c3ccc(F)cc3)N=C2c2ccccc2)cc1OCC(=O)O`, the half-maximal inhibitory concentration (IC50) in assay [1] was found to be 33.7 µM. In addition, the inhibition in assay [2] turned out to be 83%.

As to `Cc1ccc(-c2ccc3c(c2)N(Cc2ccc(C(F)(F)F)cc2)C(=O)/C3=C/c2ccc(OCC(=O)O)cc2OCC(=O)O)cc1`, the inhibition was 100% in assay [2], “Dose-dependent effect” in assay [3] and “Dose-dependent effect” in assay [4]. Further, in assay [8], the inhibition at 64 µg/mL was over 50%. In addition, the outcome in assay [6] was Active.

As to `Cc1ccc(-c2ccc3c(c2)N(Cc2ccc(F)cc2)C(=O)/C3=C/c2ccc(OCC(=O)O)cc2OCC(=O)O)cc1`, the inhibition in assay [2] amounted to 58%.

As for `O=C1/C(=C\c2ccc(Br)cc2)C(c2ccccc2)=NN1c1ccccc1`, the inhibition in assay [2] was 10%.

In the case of `COc1ccc(N2N=C(c3ccccc3)/C(=C/c3ccc(OCC(=O)O)cc3OCC(=O)O)C2=O)cc1`, the IC50 in assay [1] was determined as 15.7 µM. The inhibition in assay [2] amounted to 94%.

Take `Cc1ccc(N2N=C(c3ccccc3)/C(=C/c3ccc(OCC(=O)O)c(OCC(=O)O)c3)C2=O)cc1`: in assay [1], the concentration for half-maximal inhibition (IC50) was 22.3 µM. In addition, in assay [2], the inhibition came to 85%.

For the compound `COc1ccc(N2N=C(c3ccccc3)/C(=C/c3ccc(OCC(=O)O)cc3)C2=O)cc1`, the IC50 in assay [1] came out at 20.4 µM. For the same compound, the inhibition in assay [2] is 95%.
